Measured values taken from ChEMBL document CHEMBL3808372, “Identification of quinones as novel PIM1 kinase inhibitors” (Bioorg Med Chem Lett, 2016).

How the values were obtained:
[1] = molecular target: T1, Serine/threonine-protein kinase pim-1 (Homo sapiens, UniProt P11309); experiment: Share of MOE computational kinase hits for Pim family
Target sequence in this assay (P11309 whole entry, looked up): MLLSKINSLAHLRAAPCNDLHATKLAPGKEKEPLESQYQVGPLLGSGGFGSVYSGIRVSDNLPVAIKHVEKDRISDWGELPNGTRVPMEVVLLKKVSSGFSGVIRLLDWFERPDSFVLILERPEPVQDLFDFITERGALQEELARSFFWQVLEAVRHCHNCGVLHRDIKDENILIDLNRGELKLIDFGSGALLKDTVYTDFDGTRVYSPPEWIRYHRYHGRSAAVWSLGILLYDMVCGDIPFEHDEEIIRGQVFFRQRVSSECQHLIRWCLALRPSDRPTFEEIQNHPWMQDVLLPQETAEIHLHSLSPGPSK

[2] = molecular target: MAP kinase-interacting serine/threonine-protein kinase 1 (Homo sapiens) (UniProt Q9BUB5); experiment: Inhibition of full length human MKNK1 assessed as enzyme activity at 10 uM by KINOMEScan assay; design: scale not given: the % may be the effect or the level left
Summary of the method: (§1)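 Competition binding screen on a 100-kinase KINOMEscan panel, compound tested at a single 10 μM concentration. Primary binding read-out expressed as % Ctrl = (test compound signal − positive control signal)/(negative control signal − positive control signal) × 100, with lower values meaning stronger binding.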

[3] = molecular target: Serine/threonine-protein kinase pim-2 (Homo sapiens) (UniProt Q9P1W9); experiment: Inhibition of human PIM2 (1 to 291 amino acid residues) expressed in bacterial system assessed as enzyme activity at 10 uM by KINOMEScan assay; design: scale not given: the % may be the effect or the level left
Summary of the method: (§2)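 Single-concentration competition binding screen (KINOMEscan) across a 100-kinase panel at 10 μM. Primary binding read-out is reported as % of control: (test signal − positive-control signal)/(negative-control signal − positive-control signal) × 100. Lower values indicate stronger binding.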

[4] = molecular target: Rho-associated protein kinase 2 (Homo sapiens) (UniProt O75116); experiment: Inhibition of human ROCK2 (1 to 431 amino acid residues) assessed as enzyme activity at 10 uM by KINOMEScan assay; design: scale not given: the % may be the effect or the level left
Summary of the method: as §2

[5] = molecular target: Ribosomal protein S6 kinase alpha-2 (Homo sapiens) (UniProt Q15349); experiment: Inhibition of human RSK2 Kin.Dom.1-N-terminal (1 to 394 amino acid residues) assessed as enzyme activity at 10 uM by KINOMEScan assay; design: scale not given: the % may be the effect or the level left
Summary of the method: as §2

[6] = molecular target: Protein kinase C epsilon type (Homo sapiens) (UniProt Q02156); experiment: Inhibition of human PRKCE (378 to 737 amino acid residues) assessed as enzyme activity at 10 uM by KINOMEScan assay; design: scale not given: the % may be the effect or the level left
Summary of the method: as §2

[7] = molecular target: RAF proto-oncogene serine/threonine-protein kinase (Homo sapiens) (UniProt P04049); experiment: Inhibition of human RAF1 (330 to 640 amino acid residues) expressed in bacterial system assessed as enzyme activity at 10 uM by KINOMEScan assay; design: scale not given: the % may be the effect or the level left
Summary of the method: (§3)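 Commercial KINOMEscan binding panel of 100 kinases, test compound at 10 μM. Results are primary-screen binding interactions expressed as % Ctrl = (test compound signal − positive control signal)/(negative control signal − positive control signal) × 100. Lower % Ctrl means stronger binding.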

[8] = molecular target: T1, Serine/threonine-protein kinase pim-1; experiment: Inhibition of recombinant human Pim1
Target sequence in this assay (P11309 whole entry): as the sequence (P11309 whole entry, looked up) above

[9] = molecular target: Mitogen-activated protein kinase 9 (Homo sapiens) (UniProt P45984); experiment: Inhibition of full length human JNK2 assessed as enzyme activity at 10 uM by KINOMEScan assay; design: scale not given: the % may be the effect or the level left
Summary of the method: as §1

[10] = molecular target: cAMP-dependent protein kinase catalytic subunit alpha (Homo sapiens) (UniProt P17612); experiment: Inhibition of human PKAC-alpha (10 to 351 amino acid residues) expressed in bacterial system assessed as enzyme activity at 10 uM by KINOMEScan assay; design: scale not given: the % may be the effect or the level left
Summary of the method: as §2

[11] = Cytotoxicity against human DU145 cells assessed as cell growth inhibition after 72 hrs by Alamar blue assay; assay type: functional, cell-based; details: DU-145, 72 h
[12] = molecular target: Serine/threonine-protein kinase 32C (Homo sapiens) (UniProt Q86UX6); experiment: Inhibition of human YANK3 (68 to 486 amino acid residues) expressed in bacterial system assessed as enzyme activity at 10 uM by KINOMEScan assay; design: scale not given: the % may be the effect or the level left
Summary of the method: as §2

[13] = molecular target: Platelet-derived growth factor receptor alpha (Homo sapiens) (UniProt P16234); experiment: Inhibition of human PDGFRA (575 to 1002 amino acid residues) assessed as enzyme activity at 10 uM by KINOMEScan assay; design: scale not given: the % may be the effect or the level left
Summary of the method: as §3

[14] = molecular target: NUAK family SNF1-like kinase 2 (Homo sapiens) (UniProt Q9H093); experiment: Inhibition of human SNARK (22 to 333 amino acid residues) assessed as enzyme activity at 10 uM by KINOMEScan assay; design: scale not given: the % may be the effect or the level left
Summary of the method: as §2

[15] = molecular target: Fibroblast growth factor receptor 3 (Homo sapiens) (UniProt P22607); experiment: Inhibition of human FGFR3 (442 to 771 amino acid residues) assessed as enzyme activity at 10 uM by KINOMEScan assay expressed in bacterial system assessed as enzyme activity at 10 uM by KINOMEScan assay; design: scale not given: the % may be the effect or the level left
Summary of the method: as §1

[16] = molecular target: Serine/threonine-protein kinase B-raf (Homo sapiens) (UniProt P15056); experiment: Inhibition of human BRAF (429 to 741 amino acid residues) assessed as enzyme activity at 10 uM by KINOMEScan assay; design: scale not given: the % may be the effect or the level left
Summary of the method: as §1

[17] = molecular target: Mitogen-activated protein kinase 3 (Homo sapiens) (UniProt P27361); experiment: Inhibition of full length human ERK1 expressed in bacterial system assessed as enzyme activity at 10 uM by KINOMEScan assay; design: scale not given: the % may be the effect or the level left
Summary of the method: as §3

[18] = molecular target: Inhibitor of nuclear factor kappa-B kinase subunit beta (Homo sapiens) (UniProt O14920); experiment: Inhibition of full length human IKK-beta assessed as enzyme activity at 10 uM by KINOMEScan assay; design: scale not given: the % may be the effect or the level left
Summary of the method: as §1

[19] = test system: Mast/stem cell growth factor receptor Kit (Homo sapiens), P10721 [D816V]; experiment: Inhibition of human KIT D816V mutant (571 to 952 amino acid residues) expressed in bacterial system assessed as enzyme activity at 10 uM by KINOMEScan assay; design: scale not given: the % may be the effect or the level left
Summary of the method: as §3

[20] = molecular target: Fibroblast growth factor receptor 2 (Homo sapiens) (UniProt P21802); experiment: Inhibition of human FGFR2 (457 to 769 amino acid residues) assessed as enzyme activity at 10 uM by KINOMEScan assay expressed in bacterial system assessed as enzyme activity at 10 uM by KINOMEScan assay; design: scale not given: the % may be the effect or the level left
Summary of the method: as §3

[21] = molecular target: Serine/threonine-protein kinase DCLK1 (Homo sapiens) (UniProt O15075); experiment: Inhibition of human DCAMKL1 (270 to 662 amino acid residues) assessed as enzyme activity at 10 uM by KINOMEScan assay; design: scale not given: the % may be the effect or the level left
Summary of the method: as §1

[22] = molecular target: RAC-beta serine/threonine-protein kinase (Homo sapiens) (UniProt P31751); experiment: Inhibition of human Akt2 expressed in bacterial system assessed as enzyme activity at 10 uM by KINOMEScan assay; design: scale not given: the % may be the effect or the level left
Summary of the method: as §3

[23] = molecular target: Serine/threonine-protein kinase PAK 4 (Homo sapiens) (UniProt O96013); experiment: Inhibition of human PAK4 (144 to 438 amino acid residues) expressed in bacterial system assessed as enzyme activity at 10 uM by KINOMEScan assay; design: scale not given: the % may be the effect or the level left
Summary of the method: as §2

[24] = molecular target: Cyclin-dependent kinase 9 (Homo sapiens) (UniProt P50750); experiment: Inhibition of full length human CDK9 expressed in bacterial system assessed as enzyme activity at 10 uM by KINOMEScan assay; design: scale not given: the % may be the effect or the level left
Summary of the method: as §3

[25] = molecular target: Tyrosine-protein kinase JAK3 (Homo sapiens) (UniProt P52333); experiment: Inhibition of human JAK3 JH1 catalytic domain (781 to 1124 amino acid residues) assessed as enzyme activity at 10 uM by KINOMEScan assay; design: scale not given: the % may be the effect or the level left
Summary of the method: as §1

[26] = molecular target: Serine/threonine-protein kinase pim-3 (Homo sapiens) (UniProt Q86V86); experiment: Inhibition of PIM3 (unknown origin)
[27] = molecular target: Tyrosine-protein kinase JAK2 (Homo sapiens) (UniProt O60674); experiment: Inhibition of human JAK2 JH1 catalytic domain (829 to 1132 amino acid residues) assessed as enzyme activity at 10 uM by KINOMEScan assay; design: scale not given: the % may be the effect or the level left
Summary of the method: as §1

Sequence of Serine/threonine-protein kinase B-raf (Homo sapiens) (P15056 whole entry, the tested form may be a part): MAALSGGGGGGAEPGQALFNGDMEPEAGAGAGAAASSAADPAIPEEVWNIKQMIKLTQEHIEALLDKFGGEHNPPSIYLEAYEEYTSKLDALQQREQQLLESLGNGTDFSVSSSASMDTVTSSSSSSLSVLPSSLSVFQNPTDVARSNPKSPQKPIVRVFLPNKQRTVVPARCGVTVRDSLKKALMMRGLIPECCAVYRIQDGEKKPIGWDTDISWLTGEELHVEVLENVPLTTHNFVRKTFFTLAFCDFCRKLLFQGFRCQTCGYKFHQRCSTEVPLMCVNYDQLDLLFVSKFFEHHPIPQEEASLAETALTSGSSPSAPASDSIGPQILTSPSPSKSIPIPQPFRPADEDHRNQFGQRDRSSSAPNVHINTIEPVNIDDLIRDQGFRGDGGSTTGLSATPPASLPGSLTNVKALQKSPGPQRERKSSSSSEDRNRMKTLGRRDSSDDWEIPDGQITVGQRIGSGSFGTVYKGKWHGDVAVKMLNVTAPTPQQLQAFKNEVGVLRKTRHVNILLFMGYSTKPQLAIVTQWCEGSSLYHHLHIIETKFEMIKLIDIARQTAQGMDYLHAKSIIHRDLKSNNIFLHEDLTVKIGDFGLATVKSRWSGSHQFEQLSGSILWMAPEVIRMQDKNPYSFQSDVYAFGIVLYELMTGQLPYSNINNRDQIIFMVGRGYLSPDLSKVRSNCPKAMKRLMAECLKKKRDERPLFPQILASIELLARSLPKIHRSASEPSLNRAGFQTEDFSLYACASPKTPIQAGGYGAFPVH
Sequence of Mitogen-activated protein kinase 3 (Homo sapiens) (P27361 whole entry): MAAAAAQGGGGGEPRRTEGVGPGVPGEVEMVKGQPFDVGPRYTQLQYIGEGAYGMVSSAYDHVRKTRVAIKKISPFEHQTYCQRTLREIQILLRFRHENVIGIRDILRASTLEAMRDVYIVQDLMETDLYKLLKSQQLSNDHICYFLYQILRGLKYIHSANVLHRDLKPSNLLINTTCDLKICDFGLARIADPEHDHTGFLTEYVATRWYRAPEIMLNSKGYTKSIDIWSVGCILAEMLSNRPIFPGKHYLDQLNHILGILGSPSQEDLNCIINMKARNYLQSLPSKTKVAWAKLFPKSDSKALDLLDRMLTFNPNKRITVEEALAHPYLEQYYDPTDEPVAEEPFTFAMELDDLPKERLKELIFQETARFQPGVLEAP
Sequence of Serine/threonine-protein kinase pim-2 (Homo sapiens) (Q9P1W9 whole entry, looked up, the tested form may be a part): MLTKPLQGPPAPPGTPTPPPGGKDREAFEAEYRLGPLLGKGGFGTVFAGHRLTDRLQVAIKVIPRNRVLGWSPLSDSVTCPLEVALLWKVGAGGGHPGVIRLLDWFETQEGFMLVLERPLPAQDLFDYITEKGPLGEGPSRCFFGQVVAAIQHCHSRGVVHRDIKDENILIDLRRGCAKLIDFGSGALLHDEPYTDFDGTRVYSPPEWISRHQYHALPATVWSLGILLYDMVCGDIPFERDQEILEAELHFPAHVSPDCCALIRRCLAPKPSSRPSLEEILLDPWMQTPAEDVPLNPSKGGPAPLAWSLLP
Sequence of Tyrosine-protein kinase JAK2 (Homo sapiens) (O60674 whole entry, the tested form may be a part): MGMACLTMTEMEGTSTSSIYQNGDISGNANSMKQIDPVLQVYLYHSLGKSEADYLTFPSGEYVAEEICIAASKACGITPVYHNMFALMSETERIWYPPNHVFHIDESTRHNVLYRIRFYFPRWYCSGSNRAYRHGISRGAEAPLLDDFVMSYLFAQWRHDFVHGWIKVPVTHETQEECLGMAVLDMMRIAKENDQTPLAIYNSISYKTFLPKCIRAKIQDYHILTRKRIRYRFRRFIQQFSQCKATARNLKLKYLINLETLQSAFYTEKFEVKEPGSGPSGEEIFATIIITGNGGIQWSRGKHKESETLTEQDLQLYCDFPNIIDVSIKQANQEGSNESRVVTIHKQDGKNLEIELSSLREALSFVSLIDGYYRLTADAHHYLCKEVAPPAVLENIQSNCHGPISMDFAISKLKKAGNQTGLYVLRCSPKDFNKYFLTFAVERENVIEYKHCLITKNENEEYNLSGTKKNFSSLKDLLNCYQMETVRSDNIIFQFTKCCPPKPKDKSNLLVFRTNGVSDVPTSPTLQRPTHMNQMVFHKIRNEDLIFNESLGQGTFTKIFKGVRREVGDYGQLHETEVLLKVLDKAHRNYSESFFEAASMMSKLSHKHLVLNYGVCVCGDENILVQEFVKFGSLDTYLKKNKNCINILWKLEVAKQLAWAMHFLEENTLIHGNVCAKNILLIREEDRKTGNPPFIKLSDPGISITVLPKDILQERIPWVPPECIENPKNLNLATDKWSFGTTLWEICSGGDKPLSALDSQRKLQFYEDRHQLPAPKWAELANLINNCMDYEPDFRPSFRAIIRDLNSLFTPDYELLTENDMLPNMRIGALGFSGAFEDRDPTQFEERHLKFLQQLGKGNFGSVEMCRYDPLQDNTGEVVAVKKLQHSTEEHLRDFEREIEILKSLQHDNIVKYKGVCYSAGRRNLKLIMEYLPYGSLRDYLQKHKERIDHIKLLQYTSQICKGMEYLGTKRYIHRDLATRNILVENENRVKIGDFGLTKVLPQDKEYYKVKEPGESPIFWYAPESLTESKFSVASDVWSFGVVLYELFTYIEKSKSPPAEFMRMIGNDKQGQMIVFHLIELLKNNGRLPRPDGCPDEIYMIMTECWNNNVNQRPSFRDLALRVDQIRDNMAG
Sequence of Mitogen-activated protein kinase 9 (Homo sapiens) (P45984 whole entry, looked up): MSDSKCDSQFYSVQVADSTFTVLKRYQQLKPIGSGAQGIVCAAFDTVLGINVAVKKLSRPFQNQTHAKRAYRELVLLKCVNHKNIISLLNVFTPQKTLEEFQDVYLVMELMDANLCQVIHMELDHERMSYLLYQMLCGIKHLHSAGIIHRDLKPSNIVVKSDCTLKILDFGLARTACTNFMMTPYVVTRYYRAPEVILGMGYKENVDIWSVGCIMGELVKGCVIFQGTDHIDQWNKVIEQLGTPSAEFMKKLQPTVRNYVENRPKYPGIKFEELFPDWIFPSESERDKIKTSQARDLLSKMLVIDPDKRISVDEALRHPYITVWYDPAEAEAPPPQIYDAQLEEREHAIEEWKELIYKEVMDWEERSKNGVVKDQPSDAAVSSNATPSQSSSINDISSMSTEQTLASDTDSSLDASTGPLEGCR
Sequence of Fibroblast growth factor receptor 2 (Homo sapiens) (P21802 22-821 limits assumed): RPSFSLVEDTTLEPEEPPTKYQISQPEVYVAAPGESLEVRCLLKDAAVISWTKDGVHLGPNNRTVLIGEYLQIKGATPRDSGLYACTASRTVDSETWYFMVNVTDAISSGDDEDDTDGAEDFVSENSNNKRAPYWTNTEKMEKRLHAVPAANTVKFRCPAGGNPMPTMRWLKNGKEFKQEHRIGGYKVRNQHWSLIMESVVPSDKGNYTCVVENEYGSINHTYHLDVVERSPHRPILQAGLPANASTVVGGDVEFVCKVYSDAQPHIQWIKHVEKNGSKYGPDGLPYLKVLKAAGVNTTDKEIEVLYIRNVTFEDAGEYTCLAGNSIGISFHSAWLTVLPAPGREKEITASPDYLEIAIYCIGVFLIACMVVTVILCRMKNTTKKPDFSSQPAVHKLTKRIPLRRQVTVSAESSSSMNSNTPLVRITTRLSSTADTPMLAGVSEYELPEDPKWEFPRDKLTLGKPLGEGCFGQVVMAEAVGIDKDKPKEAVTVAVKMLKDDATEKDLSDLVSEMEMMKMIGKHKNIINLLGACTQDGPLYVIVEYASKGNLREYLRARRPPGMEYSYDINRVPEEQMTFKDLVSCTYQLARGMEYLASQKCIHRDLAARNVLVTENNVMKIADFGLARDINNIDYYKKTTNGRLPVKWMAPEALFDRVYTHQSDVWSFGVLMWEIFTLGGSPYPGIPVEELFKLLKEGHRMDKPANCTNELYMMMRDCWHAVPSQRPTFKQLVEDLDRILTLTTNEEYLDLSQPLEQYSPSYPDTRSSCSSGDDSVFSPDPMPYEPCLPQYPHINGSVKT
Sequence of RAC-beta serine/threonine-protein kinase (Homo sapiens) (P31751 whole entry): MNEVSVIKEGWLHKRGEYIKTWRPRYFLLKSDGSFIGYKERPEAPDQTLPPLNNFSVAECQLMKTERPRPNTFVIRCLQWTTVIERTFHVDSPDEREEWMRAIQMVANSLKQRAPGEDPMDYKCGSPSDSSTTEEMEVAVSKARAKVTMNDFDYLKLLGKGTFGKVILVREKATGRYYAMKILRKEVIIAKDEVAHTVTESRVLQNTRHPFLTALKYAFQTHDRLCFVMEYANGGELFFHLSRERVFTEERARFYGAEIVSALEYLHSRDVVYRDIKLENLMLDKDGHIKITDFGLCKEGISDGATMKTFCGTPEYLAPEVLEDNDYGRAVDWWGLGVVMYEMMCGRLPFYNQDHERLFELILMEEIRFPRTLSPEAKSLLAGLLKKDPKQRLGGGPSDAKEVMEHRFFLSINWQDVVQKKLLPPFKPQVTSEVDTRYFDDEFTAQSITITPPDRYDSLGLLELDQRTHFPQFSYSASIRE

For `O=C1C2=C(C(=O)c3c(O)ccc(O)c31)[C@@H](O)[C@@H](O)[C@@H](O)C2`, the % of MOE kinase hits [1] was 29%, the Activity [2] was 45% and the Activity [3] was 67%. For the same compound, the Activity [4] was 77%, the Activity [5] was 53% and the Activity [6] was 92%. For the same compound, the Activity [7] was 100%, the IC50 [8] was 19.2 µM and the Activity [9] was 84%. The Activity [10] was 84%, the IC50 [11] was 8.21 µM and the Activity [12] was 89%. It also gave an Activity [13] of 100%, an Activity [14] of 90% and an Activity [15] of 93%. The Activity [16] was 87%, the Activity [17] was 100% and the Activity [18] was 91%. The Activity [19] was 100%, the Activity [20] was 100% and the Activity [21] was 90%. The Activity [22] was 100%, the Activity [23] was 91% and the Activity [24] was 100%. For the same compound, the Activity [25] was 61%, the % of MOE kinase hits [26] was 29% and the Activity [27] was 94%.
